Measured values taken from ChEMBL document CHEMBL1137693, “Antiamoebic coumarins from the root bark of Adina cordifolia and their new thiosemicarbazone derivatives” (Eur J Med Chem, 2009).

Test: Cytotoxicity against rat H9c2 cells assessed as cell viability at 3.125 to 200 ug/ml after 48 hrs by MTT assay
Format: cell-based
Settings: read-out: Activity
How it was run: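 Rat H9c2 cardiac myoblasts maintained in high-glucose DMEM with 10% heat-inactivated FBS and antibiotics at 37 °C, 5% CO₂. Subconfluent cells exposed 48 h to 3.125–200 μg/ml. MTT (5 mg/ml) added for 45 min at 37 °C; formazan dissolved in acid isopropanol, absorbance read at 570 nm (reference 655 nm). Viability relative to untreated controls; triplicate.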

Compound | viability at 48 h [%]
C/C(=N\NC(=S)NCc1ccccc1)c1c(O)ccc2ccc(=O)oc12 | > 80
C/C(=N\NC(=S)NC12CC3CC(CC(C3)C1)C2)c1c(O)ccc2ccc(=O)oc12 | > 80
C/C(=N\NC(=S)N1CCC(Cc2ccccc2)CC1)c1c(O)ccc2ccc(=O)oc12 | > 80
